Assay results from ChEMBL document CHEMBL3632600, “Novel arylalkylamine compounds exhibits potent selective antiparasitic activity against Leishmania major” (Bioorg Med Chem Lett, 2015).

How the values were obtained:
Leishmania major [1] = test: Antileishmanial activity against promastigote stage of Leishmania major Friedlin clone V1 assessed as parasite survival after 72 hrs by luciferase reporter gene assay; format: functional; settings: Friedlin clone V1, 72 h, read-out: LD50 (the source's name)
Procedure, shortened: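 Luciferase-expressing L. major Friedlin clone V1 promastigotes exposed to compound for 72 h; Amphotericin B served as positive control. Lethality is expressed as LD50.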

LLC-MK2 = test: Cytotoxicity against monkey LLC-MK2 cells after 96 hrs by Alamar Blue assay; format: cell-based; settings: Macaca mulatta, LLC-MK2, 96 h
U2OS = test: Cytotoxicity against human U2OS cells after 96 hrs by Alamar Blue assay; format: cell-based
Leishmania major [2] = test: Antileishmanial activity against amastigote stage of Leishmania major in starch-activated mouse intraperitoneal macrophages assessed as inhibition of intracellular parasite proliferation at 5 uM after 48 hrs by annexin-V 488/DAPI staining-based microplate confocal microscopic analysis relative to control; format: functional
Procedure, shortened: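 Macrophages infected 24 h after plating with L. major metacyclic promastigotes at 10 parasites per cell, then treated 48 h at 5 µM. Fixed, stained with annexin-V 488 and DAPI; infected cells (5 or more amastigotes per macrophage) and amastigotes counted by high-content confocal imaging. Negative control 1% DMSO; positive control amphotericin B 25 µM.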

Leishmania major [3] = test: Antileishmanial activity against promastigote stage of Leishmania major assessed as induction of intracellular reactive oxygen species generation at 3 uM preincubated for 24 hrs followed by H2DCFDA probe addition measured after 20 mins by fluorescence microplate reader analysis relative to vehicle-treated control; format: functional
Procedure, shortened: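 L. major promastigotes exposed 24 h (3 µM for the single-concentration read). H2DCFDA then added and incubated a further 20 min at 37 °C; fluorescence read on a microplate reader and expressed relative to 1% DMSO vehicle. Medium-only also served as negative control; hydrogen peroxide 100 µM as positive control.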

RAW264.7 = test: Cytotoxicity against mouse Raw264.7 cells after 96 hrs by Alamar Blue assay; format: cell-based; settings: RAW264.7, 96 h
[4] = Cytotoxicity against mouse intraperitoneal macrophages after 48 hrs by Alamar Blue assay; format: cell-based; settings: Peritoneal macrophage cell

Row | SMILES | LC50 (Leishmania major [1]) [µM] | further results
1 | Nc1cc(C(=O)OCCN2CCOCC2)ccc1NC1CCCCC1 | > 10 | –
2 | CCOC(=O)c1ccc(NC23CC4CC(CC(C4)C2)C3)c(NCc2ccncn2)c1 | > 10 | –
3 | CCOC(=O)c1ccc(NC2CCCCC2)c(N)c1 | 28.8 | IC50 (LLC-MK2): > 240 µM
4 | CCOC(=O)c1cc(NCc2ccncn2)c(NC2CCCCC2)cc1F | 9.49 | –
5 | CCOC(=O)c1ccc(NC2CCOCC2)c(N)c1 | > 10 | –
6 | CCOC(=O)c1ccc(NC2CCC(C(C)(C)C)CC2)c(NCc2ccncn2)c1 (stereo not drawn) | 4.92 | –
7 | CCOC(=O)c1ccc(NC2CCCCC2)c(NCc2cc(F)cc(Br)c2)c1 | > 10 | –
8 | CCOC(=O)c1ccc(NC2CCCCC2)c(NCc2ccc([N+](=O)[O-])cc2)c1 | > 10 | –
9 | CCOC(=O)c1cnc(NC2CCCCC2)c(N)c1 | > 10 | –
10 | CCOC(=O)c1ccc(NC2CCCCC2)c(NCc2cccc(OC)c2)c1 | 4.98 | –
11 | CCOC(=O)c1ccc(NC2CCCCC2)c(NCc2ccc(OC)cc2)c1 | > 10 | –
12 | CCOC(=O)c1ccc(NC2CCCCC2)c(NC(=O)OC)c1 | > 10 | –
13 | CCOC(=O)c1ccc(NC2CCCCC2)c(NCc2cccc(Cl)c2)c1 | > 10 | –
14 | CCOC(=O)c1ccc(N[C@H]2CC[C@H](N)CC2)c(N)c1 | > 10 | –
15 | CCOC(=O)c1ccc(NC2CCCCC2)c(NCc2ccc(C#N)cc2)c1 | > 10 | –
16 | O=C(O)c1ccc(NC2CCCCC2)c(NCc2ccccc2)c1 | > 10 | –
17 | CCOC(=O)c1ccc(NC2CCCCC2)c(NCc2ccc(C(=O)OC)cc2)c1 | > 10 | –
18 | CCOC(=O)c1ccc(NC23CC4CC(CC(C4)C2)C3)c(NCc2ccccc2)c1 | > 10 | –
19 | CCOC(=O)c1cc(N)c(NC2CCCCC2)cc1F | > 10 | –
20 | CCOC(=O)c1ccc(NC2CCCCC2)c(NCc2ccccc2[N+](=O)[O-])c1 | > 10 | –
21 | CCCCCCCCCCOC(=O)c1cc(N)c(NC2CCCCC2)cc1F | > 10 | –
22 | CCOC(=O)c1ccc(NC2CCC(C(C)(C)C)CC2)c(NCc2ccccc2)c1 (stereo not drawn) | > 10 | –
23 | CCOC(=O)c1ccc(NC2CCCCC2)c(N(Cc2ccccc2)Cc2ccccc2)c1 | > 10 | –
24 | CCOC(=O)c1ccc(NC2CCCCC2)c(NCc2cccc(F)c2)c1 | > 10 | –
25 | CCOC(=O)c1ccc(NC2CCCCC2)c(NCc2ccc(F)c(C#N)c2)c1 | > 10 | –
26 | CCOC(=O)c1ccc(NC2CCCCC2)c([N+](=O)[O-])c1 | > 10 | –
27 | CCOC(=O)c1ccc(NC2CCCCC2)c(NCc2ccccc2)c1 | 3.34 | IC50 (U2OS): > 80 µM; inhibition at 5 µM (Leishmania major [2]): 80%; fold change (FC) (Leishmania major [3]): 1.75; IC50 (RAW264.7): > 80 µM; IC50 [4]: > 80 µM
